Results taken from PMC7679043 (Molecular imaging and biology, 2020).
“Also recorded” adds a separate entry of the source. Where two headings read alike, the source gives them in different places. One block for each molecule: values may come before it.

Columns and labels:
[1] = system: S1PR1; conditions: read-out: IC50, nM S1PR1; binding affinity reported previously; cited from earlier work
[2] = system: S1PR2-5; conditions: read-out: IC50, nM S1PR2-5; binding affinity reported previously; cited from earlier work
[3] = molecular target: S1PR1 (Rattus norvegicus, UniProt P48303); format: in vivo; conditions: for Average uptake: 10–60 min post injection; for 2TCM VT: image-derived input function
Chain of S1PR1 (Rattus norvegicus, UniProt P48303) (P48303 whole entry): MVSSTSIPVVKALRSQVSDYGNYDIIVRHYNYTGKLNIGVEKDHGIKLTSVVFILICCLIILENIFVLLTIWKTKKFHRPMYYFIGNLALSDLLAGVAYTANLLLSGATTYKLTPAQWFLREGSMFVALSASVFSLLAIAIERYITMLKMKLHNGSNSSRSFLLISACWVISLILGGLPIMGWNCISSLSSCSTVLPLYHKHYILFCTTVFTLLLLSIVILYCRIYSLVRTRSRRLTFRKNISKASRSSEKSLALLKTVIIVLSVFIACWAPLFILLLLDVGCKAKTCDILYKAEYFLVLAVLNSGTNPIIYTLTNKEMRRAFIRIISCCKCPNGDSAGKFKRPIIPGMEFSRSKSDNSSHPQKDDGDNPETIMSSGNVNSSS
In short: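 EAE and sham rats (n=3–4 per group per tracer) were held under 1.5–2% isoflurane/oxygen, centered on T13. After CT, each received a 15–22 MBq i.v. bolus, followed by 60-min dynamic list-mode PET. Lumbar spinal cord and bilateral carotid ROIs on co-registered PET/CT gave %ID/g TACs. Mean 10–60 min uptake and 2TCM VT (carotid image-derived input) were compared by two-tailed t-test (P<0.05).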

[4] = HPLC radiometabolite analysis of rat plasma and brain; format: in vivo; conditions: for level of the lipophilic radiometabolite / level of the polar radiometabolite / percentage of the parent compound: rat plasma
In short: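 Adult male Sprague Dawley rats were given ~37 MBq tracer i.v. At set times post-injection they were killed by terminal exsanguination under surgical-plane anesthesia. Heparinized left-ventricle blood was spun to plasma, solvent-deproteinated and re-centrifuged. Whole brain was homogenized in cold PBS, then solvent-extracted, deproteinated and centrifuged. Supernatants ran on C18 HPLC with acetonitrile/0.1 M ammonium formate pH 4.5 (70/30) at 0.76 mL/min. Radioactive peaks were expressed as percentages.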

[5] = rat brain homogenate, 5 min p.i.
[6] = rat brain homogenate, 15 min p.i.
[7] = rat brain homogenate, 40 min p.i.
[8] = rat brain homogenate, 60 min p.i.

Structure (SMILES): OCCOCc1ccc(-c2noc(-c3ccc(OCCF)c(C(F)(F)F)c3)n2)cc1 [TZ4877]
- IC50 [1]: 14.01 ± 0.04 nM
- IC50 [2]: > 1000 nM

- Average uptake ([3]; EAE rat lumbar spinal cord): 1.42 ± 0.14 %ID/g
- 2TCM VT ([3]; EAE rat lumbar spinal cord): 2.18 ± 0.20 mL/cc
- 2TCM VT Increase, % ([3]; EAE vs sham): 21.11%
- Average uptake Increase, % ([3]; EAE vs sham rat lumbar spinal cord, listed as 18F-TZ4877): 29.09%
- bone uptake/defluorination ([3]; PET images without CT co-registration, rat): no obvious bone uptake/defluorination
- initial tracer uptake at 20 min ([3]; rat spinal cord, 20 min): ~ 1.5 %ID/g
- tracer uptake / retention at 60 min ([3]; rat spinal cord, 60 min): > 1.0 %ID/g
- Average uptake ([3]; sham rat lumbar spinal cord, listed as 18F-TZ4877): 1.10 ± 0.06 %ID/g
- 2TCM VT ([3]; sham rat lumbar spinal cord): 1.80 ± 0.20 mL/cc
- hydrophilic radiometabolite [4, 5]: 6%
- parent tracer percentage [4, 5]: 78%
- hydrophilic radiometabolite [4, 6]: 2%
- parent tracer percentage [4, 6]: 89%
- hydrophilic radiometabolite [4, 7]: 10%
- parent tracer percentage [4, 7]: 65%
- hydrophilic radiometabolite [4, 8]: 14%
- parent tracer percentage [4, 8]: 68%
- level of the lipophilic radiometabolite ([4]; 5 min p.i.): 14%
- level of the polar radiometabolite ([4]; 5 min p.i.): 7%
- percentage of the parent compound ([4]; 5 min p.i.): 75%
- level of the lipophilic radiometabolite ([4]; 15 min p.i.): 21%
- level of the polar radiometabolite ([4]; 15 min p.i.): 6%
- percentage of the parent compound ([4]; 15 min p.i.): 68%
- level of the lipophilic radiometabolite ([4]; 40 min p.i.): 26%
- level of the polar radiometabolite ([4]; 40 min p.i.): 5%
- percentage of the parent compound ([4]; 40 min p.i.): 66%
- level of the lipophilic radiometabolite ([4]; 60 min p.i.): 41%
- level of the polar radiometabolite ([4]; 60 min p.i.): 5%
- percentage of the parent compound ([4]; 60 min p.i.): 51%
Structure (SMILES): OCCOCc1ccc(-c2noc(-c3ccc(OCC[18F])c(C(F)(F)F)c3)n2)cc1 [TZ4877]
- lipophilic radiometabolite in brain ([4]; rat brain homogenate, listed as 18F-TZ4877): No lipophilic radioactive peak was detected; also recorded: not detected
